Laboratory results: PubChem BioAssay
Activity calls are given as the source filed them.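 Rule for the calls, unless noted: active = a full or partial loss of lipid-probe fluorescence in the fish gall bladder, intestine or both, judged by eye; inactive = no fluorescence loss, or compound toxic to the fish.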

Columns and labels:
[1] = inhibitors of TNFa-induced NFkB p65 translocation, primary screen, imaging, HUVEC, MLSMR starter and 10KST1 sets (AID 438;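 active = inhibition above 20% together with a positive visual image hit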;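 note: compound added about 3h40 before a 20 min TNFalpha stimulation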;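 for inhibition: signal is the nuclear over cytoplasmic p65 intensity ratio per well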); settings: HUVEC TNFa-induced p65 nuclear translocation; cell count: measured here: nuclei count (cytotoxicity indicator), at 2.08 µM; inhibition: at 2 µM, stronger effect = higher value, 0% TNFa-plus-vehicle, 100% no-TNFa wells
[2] = inhibitors of E-selectin induction by TNFa, primary screen, imaging, HUVEC, immunofluorescence, MLSMR starter and 10KST1 sets (AID 487;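 active = visually confirmed hit in the image check and inhibition above 20%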;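 for inhibition: signal is fraction of cell area covered by stained E-selectin grains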;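 for nuclei count: 100% = median nuclei count of all wells on the same plate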); settings: HUVEC TNFalpha-induced E-selectin immunofluorescence imaging, at 2 µM; inhibition: stronger effect = higher value; nuclei count: measured here: cell number, toxicity
[3] = DUSP6 inhibitors restoring Erk phosphorylation by chemical complementation, primary imaging in DUSP6-transfected HeLa (AID 609;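 active = compounds giving at least 50% inhibition in the cell-based MKP-3 phosphatase rescue imaging test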;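 for inhibition: phospho-Erk level distribution per well compared with pooled transfected vehicle control wells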); settings: HeLa MKP-3 transfected, phospho-Erk imaging KS statistic, at 10 µM, cells stimulated with TPA for 15 min
[4] = molecular target: Dual specificity protein phosphatase 6 (Homo sapiens) (UniProt Q16828); assay: as above; settings: HeLa MKP-3 transfected, phospho-Erk imaging KS statistic; at 10 µM; stronger effect = higher value; cells stimulated with TPA for 15 min
[5] = molecular target: Voltage-gated potassium channel subunit beta-2 (Rattus norvegicus) (UniProt P62483); assay: KvBeta enzyme negative modulators, primary screen, biochemical, NADPH fluorescence (AID 622;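 active = fluorescence slope higher than the sample average by over 3 SD, cut at about -0.22 in these data, passing the limit was not always enough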;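 note: slope of raw intensity against log time taken from 70 to 1610 s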); settings: recombinant KvBeta, 4-cyanobenzaldehyde reduction, at 10 µM, stronger effect = higher value
[6] = molecular target: Voltage-gated potassium channel subunit beta-2 (Rattus norvegicus) (UniProt P62483); assay: KvBeta positive modulators, primary screen, biochemical, NADPH fluorescence (AID 623;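 active = NADPH fluorescence slope more negative than the mean of all samples by about 3 SD, 99.7% confidence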;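 note: fluorescence intensity change per second fitted from 20 to 320 s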); settings: Recombinant KvBeta, NADPH fluorescence decrease slope, 10 min; at 10 µM; stronger effect = lower value
[7] = molecular target: Alpha-2C adrenergic receptor (Homo sapiens) (UniProt P18825); assay: modulators of alpha2C/GIRK thallium flux, primary screen, cell-based, HEK293 alpha2C/GIRK1/2 (AID 624;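 active = fluorescence slope after compound addition differing from the mean of all screened samples at 99.7% confidence, in either direction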;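 note: slope of fluorescence ratio to pre-addition baseline per second over 15 to 24 s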); settings: thallium flux BTC fluorescence, at 10 µM, actives lie on both sides
[8] = inhibitors of larval lipid processing in zebrafish, primary screen, whole organism, PED6 fluorescence, gall bladder and intestine (AID 686); settings: Zebrafish larvae PED6 lipid processing, fluorescence scoring; screened at 20 µM (by protocol);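 note: larvae 5 to 7 days old with five fish per well; signal comes from phospholipase A2 cleavage of quenched PED6 carried via bile; overnight exposure to compound and PED6 before scoring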
Summary of the method: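 Doses: 20 µM single dose. Test system: live zebrafish larvae aged 5-7 days, whole organism. Quantity: five larvae per well. Measured by: By-eye fluorescence microscopy. Reagent: ingested quenched lipid PED6 at 100 nM. Read-out: visual per-well fluorescence inhibition score. Times: overnight exposure of larvae to compound plus PED6.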

[9] = inhibitors of Chlamydomonas gravitaxis, primary screen, whole organism, Chlamydomonas reinhardtii, WT vs cilia-less mutant, absorbance, 96-well (AID 463189;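 active = inhibition at or above 50% relative to wild type and mutant plate controls; inactive = inhibition below 50%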;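 note: 0% = wild type cc124 cells in DMSO and 100% = ciliumless bld1 mutant cells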); settings: OD600 absorbance, 2 days, at 10 µM, stronger effect = higher value
[10] = measured here: cell density z-score
[11] = measured here: nuclear c-Myc green intensity z-score
[12] = measured here: nuclear pErk red intensity z-score, stronger effect = higher value

Sequence of Dual specificity protein phosphatase 6 (Homo sapiens) (Q16828 whole entry, looked up): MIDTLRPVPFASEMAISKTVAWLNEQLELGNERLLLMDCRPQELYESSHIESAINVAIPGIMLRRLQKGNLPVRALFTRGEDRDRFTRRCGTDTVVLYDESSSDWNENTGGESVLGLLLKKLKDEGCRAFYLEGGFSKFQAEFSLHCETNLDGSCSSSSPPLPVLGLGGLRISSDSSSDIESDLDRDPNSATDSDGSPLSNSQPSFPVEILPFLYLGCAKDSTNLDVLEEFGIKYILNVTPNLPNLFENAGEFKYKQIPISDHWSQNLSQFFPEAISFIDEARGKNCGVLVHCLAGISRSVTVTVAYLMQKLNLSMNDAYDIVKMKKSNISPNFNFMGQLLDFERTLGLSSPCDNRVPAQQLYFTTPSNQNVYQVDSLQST
Sequence of Alpha-2C adrenergic receptor (Homo sapiens) (P18825 whole entry, looked up): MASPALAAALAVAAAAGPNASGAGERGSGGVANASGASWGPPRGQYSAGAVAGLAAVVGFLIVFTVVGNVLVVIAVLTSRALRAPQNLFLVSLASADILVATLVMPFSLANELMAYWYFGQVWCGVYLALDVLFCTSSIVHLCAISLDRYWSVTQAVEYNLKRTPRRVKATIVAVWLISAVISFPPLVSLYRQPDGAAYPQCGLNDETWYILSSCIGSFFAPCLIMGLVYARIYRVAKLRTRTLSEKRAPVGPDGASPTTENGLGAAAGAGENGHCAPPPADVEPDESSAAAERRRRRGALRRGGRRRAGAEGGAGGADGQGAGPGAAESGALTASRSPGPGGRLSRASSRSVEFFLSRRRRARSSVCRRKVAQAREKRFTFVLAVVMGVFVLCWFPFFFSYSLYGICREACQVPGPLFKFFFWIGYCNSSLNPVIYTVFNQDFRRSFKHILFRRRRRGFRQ
Sequence of Voltage-gated potassium channel subunit beta-2 (Rattus norvegicus) (P62483 whole entry, looked up): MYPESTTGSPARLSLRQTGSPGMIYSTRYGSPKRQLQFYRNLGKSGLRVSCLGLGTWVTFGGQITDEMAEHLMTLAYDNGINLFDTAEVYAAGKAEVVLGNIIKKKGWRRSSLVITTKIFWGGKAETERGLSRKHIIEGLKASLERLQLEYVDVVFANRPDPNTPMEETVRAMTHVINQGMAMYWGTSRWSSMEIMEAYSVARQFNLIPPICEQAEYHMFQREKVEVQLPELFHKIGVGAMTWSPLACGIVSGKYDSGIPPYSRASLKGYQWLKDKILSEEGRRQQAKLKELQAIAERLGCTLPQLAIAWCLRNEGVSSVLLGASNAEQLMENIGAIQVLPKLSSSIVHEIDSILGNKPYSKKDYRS

Compound | cell count [1] | inhibition [1] | inhibition [2] | nuclei count [2] | z-score [3, 10] | z-score [3, 11] | z-score [3, 12] | inhibition [4] | fluorescence slope [5] | NADPH fluorescence slope [6] | slope [7] | outcome [8] | inhibition [9]
Cc1ccc(-c2nn3c(-c4cccc(Cl)c4)nnc3s2)cc1 | 482 | -6.6% (inactive) | -115% (inactive) | 128% | -1.6 | -0.179 | 1.45 | -7.86% (inactive) | -0.434 (inactive) | 7.3e-06 (inactive) | 0.00635 (inactive) | inactive | 26.8% (inactive)
CC(C)OC(=O)CC1=NC(=O)CS1 | 693 | -4% (inactive) | -27.6% (inactive) | 175% | -0.0687 | -1.07 | 0.103 | -0.624% (inactive) | -0.423 (inactive) | -4.2e-05 (inactive) | 0.00582 (inactive) | inactive | -2.62% (inactive)
Cc1sccc1C1C(C#N)=C(N)SC(N)=C1C#N | 693 | -19.1% (inactive) | -22.1% (inactive) | 167% | 0.12 | -0.636 | 1.06 | 16% (inactive) | -0.345 (inactive) | -2.2e-05 (inactive) | 0.00967 (inactive) | inactive | -2.96% (inactive)
N#Cc1ccc(-c2cccnc2)nc1SCC(=O)Nc1sc2c(c1C#N)CCC2 | 539 | -25.4% (inactive) | -101% (inactive) | 144% | 0.414 | 0.682 | 0.527 | -9.66% (inactive) | -0.501 (inactive) | -5.3e-05 (inactive) | 0.00453 (inactive) | inactive | -0.076% (inactive)
COc1ccc(C2=Nn3c(nnc3-c3ccccn3)SC2)cc1OC | 593 | -10% (inactive) | 60% (inactive) | 100% | 1.34 | 0.0492 | -0.154 | -16.8% (inactive) | -0.476 (inactive) | -0.000137 (inactive) | 0.00709 (inactive) | inactive | 9.28% (inactive)
CCOC(=O)C1=C(CSc2nc(-c3ccncc3)ccc2C#N)OC(N)=C(C#N)C1c1cccnc1 (stereo unspecified) | 701 | -10.4% (inactive) | 45.7% (inactive) | 173% | -0.622 | 0.296 | 2 | -8.95% (inactive) | -0.283 (inactive) | -5.8e-05 (inactive) | 0.00429 (inactive) | inactive | -5.64% (inactive)
CCOC(=O)c1cc2c(=O)n3cccc(C)c3nc2n(Cc2cccnc2)c1=N | 583 | 3.3% (inactive) | -66.9% (inactive) | 157% | 0.481 | -1.62 | 0.0154 | 4.25% (inactive) | -0.457 (inactive) | -0.000115 (inactive) | 0.00416 (inactive) | inactive | 58.8% (active)
OCCOCCNc1ncnc2c1cnn2-c1ccccc1 | 472 | -2% (inactive) | -38.9% (inactive) | 162% | -0.85 | 1.86 | 0.161 | 16.8% (inactive) | -0.374 (inactive) | -1.3e-05 (inactive) | 0.00585 (inactive) | inactive | 0.488% (inactive)
CCOc1ccc(C2=Nn3c(nnc3-c3ccccn3)SC2)cc1 | 493 | 1.1% (inactive) | -197% (inactive) | 107% | 1.13 | -0.317 | 0.587 | -13.3% (inactive) | -0.467 (inactive) | -3.6e-05 (inactive) | 0.00617 (inactive) | inactive | 0.114% (inactive)
c1ccc(OCc2nn3c(-c4cccnc4)nnc3s2)cc1 | 598 | -6.1% (inactive) | -87.1% (inactive) | 146% | 0.586 | -1.52 | -0.25 | -16.8% (inactive) | -0.423 (inactive) | -5.5e-05 (inactive) | 0.0063 (inactive) | inactive | 22.5% (inactive)
CC1(C)Cc2c(sc(NC(=O)c3ccc(Br)o3)c2C#N)CO1 | 406 | -17.8% (inactive) | -330% (inactive) | 140% | 0.838 | -0.788 | -0.494 | 7.48% (inactive) | -0.371 (inactive) | -1.6e-05 (inactive) | 0.00697 (inactive) | inactive | 8.5% (inactive)
Cc1nc(NS(=O)(=O)c2ccccc2)sc1NC(=O)OCCN(C)C | 362 | -18.9% (inactive) | -107% (inactive) | 130% | 1.66 | -0.339 | -0.337 | 24.3% (inactive) | -0.331 (inactive) | 2.1e-06 (inactive) | 0.00439 (inactive) | inactive | 34.8% (inactive)
Cn1c(=O)c2c(nc(SCCN3CCCCC3)n2Cc2ccc(Cl)cc2)n(C)c1=O | 498 | -3.7% (inactive) | -203% (inactive) | 140% | 0.51 | -0.662 | -1.54 | 21% (inactive) | -0.526 (inactive) | -1.5e-05 (inactive) | 0.00528 (inactive) | inactive | 104% (active)
CCOC(=O)C1=C(C)NC(=O)NC1c1ccc2c(c1)OCO2 (stereo unspecified) | 603 | -9.5% (inactive) | -11.9% (inactive) | 154% | 0.562 | 0.385 | -0.648 | -13.3% (inactive) | -0.387 (inactive) | -7.4e-05 (inactive) | 0.00581 (inactive) | inactive | -6.75% (inactive)
CN1C(=O)NC(NC(=O)c2ccco2)(C(F)(F)F)C1=O (stereo unspecified) | 489 | -3.4% (inactive) | -78% (inactive) | 116% | -0.0785 | -0.489 | 0.527 | 3.5% (inactive) | -0.504 (inactive) | -6e-05 (inactive) | 0.00753 (inactive) | inactive | -10.1% (inactive)
CCCCOc1ccccc1/C=c1/sc2nc(-c3oc4ccccc4c3C)nn2c1=O | 431 | 0.7% (inactive) | -36.7% (inactive) | 128% | 0.907 | 2.04 | -0.0877 | 2.46% (inactive) | -0.325 (inactive) | -1e-05 (inactive) | 0.00462 (inactive) | inactive | -7.58% (inactive)
COc1cc(-c2cc(C(F)(F)F)n3ncc(C(=O)O)c3n2)cc(OC)c1OC | 479 | -8.4% (inactive) | -63% (inactive) | 123% | 0.0221 | -0.381 | 0.038 | 11.3% (inactive) | -0.439 (inactive) | -0.000193 (inactive) | 0.00431 (inactive) | inactive | -8.65% (inactive)
CCOC(=O)C1CCN(c2nc3ccccc3nc2C(C#N)C(=O)NCCc2ccccc2)CC1 (stereo unspecified) | 441 | 3.4% (inactive) | -167% (inactive) | 184% | 0.0297 | 0.625 | -0.588 | 13.2% (inactive) | -0.426 (inactive) | -6.6e-05 (inactive) | 0.00158 (inactive) | inactive | 13.3% (inactive)
ClC(Br)=C(n1cnc2ccccc21)n1cnc2ccccc21 | 536 | -11% (inactive) | -108% (inactive) | 155% | 1.2 | -0.506 | -1.02 | 16.1% (inactive) | -0.523 (inactive) | -3.7e-05 (inactive) | 0.00536 (inactive) | inactive | 30.5% (inactive)
Cc1nnc(C)n1/N=C/c1cccn1C | 300 | -9.7% (inactive) | -14.9% (inactive) | 136% | -0.977 | 2.09 | -1.42 | 3.5% (inactive) | -0.412 (inactive) | -0.00014 (inactive) | 0.00647 (inactive) | inactive | -5.16% (inactive)
CCOC(=O)c1c(C)[nH]sc1=S | 569 | -2.6% (inactive) | 42.2% (inactive) | 95.8% | -1.01 | 0.222 | 0.907 | 9.82% (inactive) | -0.335 (inactive) | -1.2e-06 (inactive) | 0.00974 (inactive) | inactive | 30.1% (inactive)
C[C@@H]1C[C@H](Nc2ccccc2)c2ccccc2N1C(=O)c1cccnc1 | 539 | -1.7% (inactive) | 3.9% (inactive) | 159% | 2.9 | -1.02 | 0.461 | 25.7% (inactive) | -0.265 (inactive) | 6.9e-06 (inactive) | 0.00503 (inactive) | inactive | 0.503% (inactive)
C=C(C)CN1CCN(c2c(CCC#N)c(C)c(C#N)c3nc4ccccc4n23)CC1 | 553 | -17.5% (inactive) | -77% (inactive) | 159% | -0.509 | -0.729 | -0.345 | -4.27% (inactive) | -0.00664 (inactive) | -2.3e-06 (inactive) | 0.00756 (inactive) | inactive | 17.9% (inactive)
CNC(=O)c1ncnnc1N(C)C(=O)NCc1ccccc1 | 506 | -21% (inactive) | -54.6% (inactive) | 134% | 0.229 | 0.0819 | -1.12 | -9.66% (inactive) | -0.531 (inactive) | -2.3e-05 (inactive) | 0.00729 (inactive) | inactive | 9.13% (inactive)
COC(=O)c1sc(NC(=O)C(C)C)c(C(=O)OC)c1C | 354 | -0.5% (inactive) | 29.8% (inactive) | 93.5% | -0.757 | -0.742 | 1.06 | 3.42% (inactive) | -0.426 (inactive) | -1.5e-05 (inactive) | 0.00623 (inactive) | inactive | -7.45% (inactive)
COc1ccc(C2=Nn3c(nnc3-c3ccccn3)SC2)cc1 | 635 | -4.7% (inactive) | -43.3% (inactive) | 169% | 0.562 | 0.488 | -0.686 | -4.27% (inactive) | -0.427 (inactive) | -0.00018 (inactive) | 0.0069 (inactive) | inactive | 2.53% (inactive)
COC(=O)c1ccc(OC(=O)c2ccc(OC)c(OC)c2)c(OC)c1 | 601 | -0.3% (inactive) | 2.2% (inactive) | 142% | 0.251 | -0.0242 | -0.151 | 11.4% (inactive) | -0.491 (inactive) | -0.000121 (inactive) | 0.00612 (inactive) | inactive | 1.14% (inactive)
